Measured values taken from ChEMBL document CHEMBL1143108, “Design and SAR of selective T-type calcium channel antagonists containing a biaryl sulfonamide core” (Bioorg Med Chem Lett, 2008).

Columns and labels:
[1] = target: T1, Voltage-dependent T-type calcium channel subunit alpha-1H (Homo sapiens, UniProt O95180); assay: Antagonist activity at human alpha1H T-type calcium channel expressed in HEK293 cells at 1 uM by patch clamp technique; type: functional, cell-based
Outline: (§1)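 Whole-cell patch clamp. Peak inward current measured before and after compound addition to the bath.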

[2] = target: Voltage-gated L-type calcium channel (Rattus norvegicus, UniProt P22002+Q02485+P27732); assay: Antagonist activity at L-type calcium channel in rat aorta; type: functional, tissue-based
Outline: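 Rat aorta rings contracted near-maximally with KCl. Test compound added at increasing doses, and IC50 taken for inhibition of force as a functional L-type calcium channel read-out.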

[3] = Ratio of IC50 for L-type calcium channel in rat aorta method to IC50 for human T-type calcium channel in patch clamp method; type: tissue-based
[4] = target: T1, Voltage-dependent T-type calcium channel subunit alpha-1H; assay: Antagonist activity at human alpha1H T-type calcium channel expressed in HEK293 cells by patch clamp technique; type: functional, cell-based; outline: as §1

T1 sequence (O95180 whole entry): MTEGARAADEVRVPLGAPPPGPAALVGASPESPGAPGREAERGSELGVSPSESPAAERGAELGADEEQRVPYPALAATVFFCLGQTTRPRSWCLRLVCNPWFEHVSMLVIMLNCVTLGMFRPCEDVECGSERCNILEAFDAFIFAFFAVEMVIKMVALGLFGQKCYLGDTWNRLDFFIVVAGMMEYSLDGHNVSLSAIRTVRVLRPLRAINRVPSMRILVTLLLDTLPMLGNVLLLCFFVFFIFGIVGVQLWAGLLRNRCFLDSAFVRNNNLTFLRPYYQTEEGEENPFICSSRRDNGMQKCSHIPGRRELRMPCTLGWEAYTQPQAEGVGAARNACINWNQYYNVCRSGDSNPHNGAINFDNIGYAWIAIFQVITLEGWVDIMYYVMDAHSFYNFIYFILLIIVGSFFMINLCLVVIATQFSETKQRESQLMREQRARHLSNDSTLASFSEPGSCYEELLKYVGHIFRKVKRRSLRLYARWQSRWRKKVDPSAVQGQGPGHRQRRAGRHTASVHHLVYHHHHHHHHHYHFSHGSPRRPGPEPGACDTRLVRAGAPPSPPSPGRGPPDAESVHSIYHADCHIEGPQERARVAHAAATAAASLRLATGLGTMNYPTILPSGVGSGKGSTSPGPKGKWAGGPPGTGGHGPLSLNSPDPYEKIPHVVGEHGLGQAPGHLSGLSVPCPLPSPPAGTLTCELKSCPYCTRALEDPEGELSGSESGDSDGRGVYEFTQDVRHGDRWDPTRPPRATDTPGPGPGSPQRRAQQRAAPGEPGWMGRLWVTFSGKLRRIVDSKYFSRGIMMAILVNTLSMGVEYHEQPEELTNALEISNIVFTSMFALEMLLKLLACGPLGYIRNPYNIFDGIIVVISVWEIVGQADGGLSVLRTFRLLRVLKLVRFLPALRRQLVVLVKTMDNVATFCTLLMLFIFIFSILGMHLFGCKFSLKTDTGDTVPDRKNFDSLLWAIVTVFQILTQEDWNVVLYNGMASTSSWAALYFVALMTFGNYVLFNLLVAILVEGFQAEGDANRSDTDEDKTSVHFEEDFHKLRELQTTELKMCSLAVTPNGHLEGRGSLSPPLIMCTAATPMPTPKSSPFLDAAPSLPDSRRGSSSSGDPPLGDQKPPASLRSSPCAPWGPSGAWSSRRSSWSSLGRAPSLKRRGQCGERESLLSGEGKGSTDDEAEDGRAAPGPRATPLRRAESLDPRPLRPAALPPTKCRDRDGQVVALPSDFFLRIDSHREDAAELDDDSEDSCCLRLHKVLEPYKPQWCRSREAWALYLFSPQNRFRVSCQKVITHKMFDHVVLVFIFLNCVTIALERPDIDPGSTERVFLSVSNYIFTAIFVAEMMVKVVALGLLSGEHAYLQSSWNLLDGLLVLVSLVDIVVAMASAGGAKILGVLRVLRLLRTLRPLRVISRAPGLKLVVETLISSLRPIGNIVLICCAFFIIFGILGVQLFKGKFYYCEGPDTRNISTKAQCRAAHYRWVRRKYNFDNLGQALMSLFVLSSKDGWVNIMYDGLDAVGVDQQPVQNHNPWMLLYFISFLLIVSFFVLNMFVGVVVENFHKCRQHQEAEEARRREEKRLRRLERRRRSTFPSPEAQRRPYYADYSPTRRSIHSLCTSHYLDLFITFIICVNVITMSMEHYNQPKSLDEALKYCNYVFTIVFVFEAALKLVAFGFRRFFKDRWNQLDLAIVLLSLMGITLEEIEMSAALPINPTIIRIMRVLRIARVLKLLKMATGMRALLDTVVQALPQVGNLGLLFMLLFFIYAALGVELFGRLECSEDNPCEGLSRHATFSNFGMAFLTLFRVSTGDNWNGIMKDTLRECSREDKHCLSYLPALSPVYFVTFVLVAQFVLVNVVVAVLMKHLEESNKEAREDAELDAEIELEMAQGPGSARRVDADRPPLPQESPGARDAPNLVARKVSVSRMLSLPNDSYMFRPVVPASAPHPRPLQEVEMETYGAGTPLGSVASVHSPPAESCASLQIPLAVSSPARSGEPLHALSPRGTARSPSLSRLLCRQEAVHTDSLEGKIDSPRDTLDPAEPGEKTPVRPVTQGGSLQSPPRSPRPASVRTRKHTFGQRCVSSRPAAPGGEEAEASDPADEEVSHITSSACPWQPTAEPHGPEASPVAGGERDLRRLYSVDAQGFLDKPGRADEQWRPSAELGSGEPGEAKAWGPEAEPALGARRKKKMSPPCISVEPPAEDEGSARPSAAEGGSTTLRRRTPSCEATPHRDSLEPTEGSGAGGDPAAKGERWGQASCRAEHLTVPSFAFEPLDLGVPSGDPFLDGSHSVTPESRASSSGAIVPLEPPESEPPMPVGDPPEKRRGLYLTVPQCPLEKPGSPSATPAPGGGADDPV

Compound	inhibition [1]	IC50 [2]	Ratio IC50 [3]	IC50 [4]
CN(C)CCNC(=O)CN(c1cccc(Cl)c1)S(=O)(=O)c1cccc(NC(=O)CN(C)C(=O)OCc2ccccc2)c1	22%	–	–	–
CC(C)OC(=O)CN(c1cccc(Cl)c1)S(=O)(=O)c1cccc(NC(=O)CCNC(=O)OCc2ccccc2)c1	73%	17000 nM	41	420 nM
CCOC(=O)CN(c1cccc(Cl)c1)S(=O)(=O)c1cccc(NC(=O)CN(C)C(=O)OCc2ccccc2)c1	35%	–	–	–
CC1=C(C(=O)OC(C)C)C(c2cccc(Cl)c2)N(CCCN(C)C(=O)c2ccc(Oc3ccccc3)cc2)C(=O)N1 (stereo unspecified)	–	2100 nM	–	250 nM
CC(=O)N(CCCN(C)S(=O)(=O)c1ccc(Oc2ccccc2)cc1)C(CC(=O)OC(C)C)c1cccc(Cl)c1 (stereo unspecified)	17%	–	–	–
CC(C)OC(=O)CN(c1cccc(Cl)c1)S(=O)(=O)c1cccc(NC(=O)CN(C)C(=O)OCc2ccccc2)c1	78%	15000 nM	62	240 nM
CC(C)NC(=O)CN(c1cccc(Cl)c1)S(=O)(=O)c1cccc(NC(=O)CN(C)C(=O)OCc2ccccc2)c1	–	> 30000 nM	> 17	1700 nM
CC(C)OC(=O)CN(c1cccc(Cl)c1)S(=O)(=O)c1cccc(NC(=O)Cc2ccccc2)c1	40%	–	–	–
CN(CC(=O)Nc1cccc(S(=O)(=O)N(Cc2ccccc2)c2cccc(Cl)c2)c1)C(=O)OCc1ccccc1	–	12000 nM	109	110 nM
CC(C)OC(=O)c1ccc(NC(=O)CN(C)C(=O)OCc2ccccc2)cc1-c1cccc(Cl)c1	24%	–	–	–
CC(C)OC(=O)CN(c1cccc(Cl)c1)S(=O)(=O)c1cccc(NC(=O)CCc2ccccc2)c1	–	> 30000 nM	> 55	540 nM
CC(C)OC(=O)c1ccc(NC(=O)CCc2ccccc2)cc1-c1cccc(Cl)c1	6%	–	–	–
CC(=O)Nc1cccc(S(=O)(=O)N(CC(=O)OC(C)C)c2cccc(Cl)c2)c1	0%	–	–	–
CC(C)CCCN(c1cccc(Cl)c1)S(=O)(=O)c1cccc(NC(=O)CN(C)C(=O)OCc2ccccc2)c1	–	12000 nM	67	180 nM
CC(=O)N(CCCN(C)C(=O)c1ccc(Oc2ccccc2)cc1)Cc1cccc(Cl)c1	5%	–	–	–
CC(=O)N(CCCN(C)S(=O)(=O)c1ccc(Oc2ccccc2)cc1)Cc1cccc(Cl)c1	30%	–	–	–
CC1=C(C(=O)OC(C)C)C(c2cccc(Cl)c2)N(CCCN(C)C(=O)c2ccc(Oc3ccccc3)cc2)C(=O)N1 (single isomer, unassigned; enantiomer 1)	–	–	–	180 nM
CN(CC(=O)Nc1cccc(S(=O)(=O)N(CC(=O)O)c2cccc(Cl)c2)c1)C(=O)OCc1ccccc1	11%	–	–	–
CC1=C(C(=O)OC(C)C)C(c2cccc(Cl)c2)N(CCCN(C)C(=O)c2ccc(Oc3ccccc3)cc2)C(=O)N1 (single isomer, unassigned; enantiomer 2)	–	3800 nM	–	650 nM
COCC(=O)O[C@]1(CCN(C)CCCc2nc3ccccc3[nH]2)CCc2cc(F)ccc2[C@@H]1C(C)C [MIBEFRADIL]	–	7000 nM	–	–
